Measured values reported in ChEMBL document CHEMBL3286141 (Bioorg Med Chem, 2014).
Calls of active or inactive are those of the source. No cut-off for these calls is given here.

How the values were obtained:
[1] = (§1) Antiproliferative activity against human pancreatic stellate cells at 5 uM after 24 to 48 hrs by AlamarBlue assay; format: functional
Outline: (§2)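 Transformed human PSC seeded at 3×10^3 cells/well in sextuplicate. Next day exposed to compound at the stated single concentration in 1% FBS medium for 24–48 h. Viability read by AlamarBlue fluorescence (ex/em 544/590 nm). Values are the mean of at least three independent experiments.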

[2] = (§3) Antiproliferative activity against human pancreatic stellate cells at 20 uM after 24 to 48 hrs by AlamarBlue assay; format: functional; outline: as §2
[3] = (§4) Antiproliferative activity against human pancreatic stellate cells at 10 uM after 24 to 48 hrs by AlamarBlue assay; format: functional; outline: as §2
Homo sapiens [4] = organism: Homo sapiens; assay: as §1; format: functional; outline: as §2
Homo sapiens [5] = organism: Homo sapiens; assay: as §4; format: functional; outline: as §2
Mus musculus [6] = assay: Anti-fibrotic activity in C57BL/6 mouse caerulein-induced chronic pancreatitis model assessed as reduction of stromal fibrosis at 0.5 mg/kg, po administered qd for 6 days per week for 3 weeks using hematoxylin 7211 staining by immunohistochemistry analysis; format: functional, organism-based; set-up: dose 0.5 mg/kg
[7] = Induction of apoptosis in human pancreatic stellate cells after 14 hrs by cell death detection ELISAPLUS assay; format: functional
Outline: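 Transformed human PSC (primary cells immortalised with SV40 large T antigen and telomerase; grown in DMEM, 10% FBS, 37 °C) plated at 8×10^3 per well in triplicate; next day switched to 1% FBS with compound at various doses for 14 h. Cytoplasmic nucleosomes detected by sandwich ELISA, absorbance at 405 nm. EC50 by nonlinear regression against log concentration; at least three independent experiments.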

Mus musculus [8] = assay: Anti-fibrotic activity in C57BL/6 mouse caerulein-induced chronic pancreatitis model assessed as reduction of fibrosis at 0.5 mg/kg, po administered qd for 6 days per week for 3 weeks using hematoxylin 7211 staining by image analysis; format: functional, organism-based; set-up: dose 0.5 mg/kg
Outline: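 C57BL/6 mice given cerulein 50 μg/kg i.p. hourly for 5 h, 3 d/week for 4 weeks; PBS controls. From week 2, oral gavage at 0.5 mg/kg/d, 6 d/week for 3 weeks, in 0.5% methylcellulose + 0.025% Tween 20. Formalin-fixed paraffin sections (5 μm) stained by IHC for fibronectin with hematoxylin counterstain; percent area of stain quantified by image analysis. n = 10–11 per group.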

[9] = Antiproliferative activity against human pancreatic stellate cells after 24 hrs by AlamarBlue assay; format: functional
Outline: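 Immortalized human PSC (SV40 large T plus telomerase, DMEM/10% FBS) seeded at 3×10^3 cells/well in sextuplicate. Next day switched to 1% FBS with a range of compound concentrations for 24 h. AlamarBlue fluorescence read at 544/590 nm. IC50 taken by nonlinear regression of fluorescence versus log concentration, as mean ± SEM of at least three independent experiments.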

Mus musculus [10] = assay: Anti-fibrotic activity in C57BL/6 mouse caerulein-induced chronic pancreatitis model assessed as reduction of acinar cell damage at 0.5 mg/kg, po administered qd for 6 days per week for 3 weeks using hematoxylin 7211 staining by immunohistochemistry analysis; format: functional, organism-based; set-up: dose 0.5 mg/kg
Mus musculus [11] = assay: Anti-fibrotic activity in C57BL/6 mouse caerulein-induced chronic pancreatitis model assessed as reduction of tissue edema at 0.5 mg/kg, po administered qd for 6 days per week for 3 weeks using hematoxylin 7211 staining by immunohistochemistry analysis; format: functional, organism-based; set-up: dose 0.5 mg/kg
Homo sapiens [12] = organism: Homo sapiens; assay: as §3; format: functional; outline: as §2

Compound: COc1cc(OC)c2c(=O)cc(-c3ccc(OCCN(C)C)cc3)oc2c1
- inhibition at 5 µM [1]: 19%
- inhibition at 20 µM [2]: 65%
- inhibition at 10 µM [3]: 51%

Compound: COc1cc(OC)c2c(=O)cc(-c3ccc(OCCBr)cc3)oc2c1
- inhibition (Homo sapiens [4]): inactive
- inhibition at 20 µM [2]: 20%
- inhibition (Homo sapiens [5]): inactive

Compound: COc1cc(OC)c2c(=O)cc(-c3ccc(OCCF)cc3)oc2c1
- inhibition (Homo sapiens [4]): inactive
- inhibition at 20 µM [2]: 21%
- inhibition (Homo sapiens [5]): inactive

Compound: COc1cc(OC)c2c(=O)cc(-c3ccc(OC4CCN(C)CC4)cc3)oc2c1
- inhibition at 5 µM [1]: 28%
- inhibition at 10 µM [3]: 49%

Compound: COc1cc(OC)c2c(=O)cc(-c3ccc(OCC(O)CN4CCCCC4)cc3)oc2c1 (centres undefined)
- Activity (Mus musculus [6]): Active
- EC50 [7]: 35.2 µM
- Activity (Mus musculus [8]): Active
- inhibition at 5 µM [1]: 34%
- IC50 [9]: 8 µM
- inhibition at 20 µM [2]: 95%
- Activity (Mus musculus [10]): Active
- inhibition at 10 µM [3]: 65%
- Activity (Mus musculus [11]): Active

Compound: COc1cc(OC)c2c(=O)cc(-c3ccc(OCCN4CCN(C)CC4)cc3)oc2c1
- inhibition at 5 µM [1]: 22%
- inhibition at 20 µM [2]: 67%
- inhibition at 10 µM [3]: 42%

Compound: COc1cc(O)c2c(=O)cc(-c3ccc(OCCN4CCCC4)cc3)oc2c1
- inhibition (Homo sapiens [4]): inactive
- inhibition at 20 µM [2]: 99%
- inhibition at 10 µM [3]: 39%

Compound: COc1cc(OC)c2c(=O)cc(-c3ccc(OCC4CO4)cc3)oc2c1 (centres undefined)
- Activity (Mus musculus [6]): Active
- EC50 [7]: 9.6 µM
- Activity (Mus musculus [8]): Active
- inhibition at 5 µM [1]: 69%
- IC50 [9]: 2.5 µM
- inhibition at 20 µM [2]: 93%
- Activity (Mus musculus [10]): Active
- inhibition at 10 µM [3]: 89%
- Activity (Mus musculus [11]): Active

Compound: COc1cc(OC)c2c(=O)cc(-c3ccc(OCCN4CCCC4=O)cc3)oc2c1
- inhibition at 5 µM [1]: 7%
- inhibition at 20 µM [2]: 33%
- inhibition at 10 µM [3]: 14%

Compound: CCN(CC)CCOc1ccc(-c2cc(=O)c3c(OC)cc(OC)cc3o2)cc1
- inhibition at 5 µM [1]: 33%
- inhibition at 20 µM [2]: 72%
- inhibition at 10 µM [3]: 60%

Compound: COc1cc(OC)c2c(=O)cc(-c3ccc(Br)cc3)oc2c1
- inhibition at 5 µM [1]: 12%
- inhibition at 20 µM [2]: 22%
- inhibition at 10 µM [3]: 10%

Compound: COc1cc(OC)c2c(=O)cc(-c3ccc(NCCN(C)C)cc3)oc2c1
- inhibition at 5 µM [1]: 30%
- inhibition at 20 µM [2]: 84%
- inhibition at 10 µM [3]: 60%

Compound: O=c1cc(-c2ccc(O)cc2)oc2cc(O)cc(O)c12 [APIGENIN]
- Activity (Mus musculus [6]): Active
- EC50 [7]: 24.5 µM
- Activity (Mus musculus [8]): Active
- inhibition at 5 µM [1]: 11%
- IC50 [9]: 18.6 µM
- inhibition at 20 µM [2]: 64%
- Activity (Mus musculus [10]): Active
- inhibition at 10 µM [3]: 34%
- Activity (Mus musculus [11]): Active

Compound: COc1cc(OC)c2c(=O)cc(-c3ccc(OCC(O)CO)cc3)oc2c1 (centres undefined)
- inhibition (Homo sapiens [4]): inactive
- inhibition at 20 µM [2]: 16%
- inhibition at 10 µM [3]: 11%

Compound: COc1cc(OC)c2c(=O)cc(-c3ccc(OCCCN)cc3)oc2c1
- inhibition at 5 µM [1]: 22%
- inhibition at 10 µM [3]: 39%

Compound: COc1cc(OC)c2c(=O)cc(-c3ccc(OCCCN(C)C)cc3)oc2c1
- inhibition at 5 µM [1]: 36%
- inhibition at 20 µM [2]: 86%
- inhibition at 10 µM [3]: 59%

Compound: COc1cc(OC)c2c(=O)cc(-c3ccc(O)cc3)oc2c1
- inhibition (Homo sapiens [4]): inactive
- inhibition (Homo sapiens [12]): inactive
- inhibition (Homo sapiens [5]): inactive

Compound: COc1cc(OC)c2c(=O)cc(-c3ccc(NCCN4CCCC4)cc3)oc2c1
- inhibition at 5 µM [1]: 21%
- inhibition at 20 µM [2]: 80%
- inhibition at 10 µM [3]: 51%

Compound: COC(=O)[C@@H]1CCCN1CCOc1ccc(-c2cc(=O)c3c(OC)cc(OC)cc3o2)cc1
- inhibition at 5 µM [1]: 22%
- inhibition at 20 µM [2]: 67%
- inhibition at 10 µM [3]: 37%

Compound: COc1cc(OC)c2c(=O)cc(-c3ccc(-c4ccc(F)nc4)cc3)oc2c1
- inhibition (Homo sapiens [4]): inactive
- inhibition at 20 µM [2]: 19%
- inhibition at 10 µM [3]: 6%

Compound: COc1cc(OC)c2c(=O)cc(-c3ccc(OC4CCNCC4)cc3)oc2c1
- inhibition (Homo sapiens [4]): inactive
- inhibition at 10 µM [3]: 21%

Compound: COc1cc(OC)c2c(=O)cc(-c3ccc(OCCN4CCOCC4)cc3)oc2c1
- inhibition (Homo sapiens [4]): inactive
- inhibition (Homo sapiens [12]): inactive
- inhibition (Homo sapiens [5]): inactive

Compound: COc1cc(OC)c2c(=O)cc(-c3ccc(OCC(O)CN4CCCC4)cc3)oc2c1 (centres undefined)
- inhibition at 5 µM [1]: 21%
- inhibition at 20 µM [2]: 57%
- inhibition at 10 µM [3]: 37%

Compound: O=c1cc(-c2ccc(OCCN3CCCC3)cc2)oc2cc(O)cc(O)c12
- inhibition at 5 µM [1]: 2%
- inhibition at 20 µM [2]: 90%
- inhibition at 10 µM [3]: 71%

Compound: COc1cc(OC)c2c(=O)cc(-c3ccc(OCCN4CCCC4)cc3)oc2c1
- inhibition at 5 µM [1]: 48%
- inhibition at 20 µM [2]: 98%
- inhibition at 10 µM [3]: 66%

Compound: COc1cc(OC)c2c(=O)cc(-c3ccc(OCCN4CCCCC4)cc3)oc2c1
- inhibition at 5 µM [1]: 45%
- inhibition at 20 µM [2]: 97%
- inhibition at 10 µM [3]: 64%

Compound: COc1cc(OC)c2c(=O)cc(-c3ccc(OCC(O)CN(C)C)cc3)oc2c1 (centres undefined)
- inhibition at 5 µM [1]: 42%
- inhibition at 20 µM [2]: 71%
- inhibition at 10 µM [3]: 60%

Compound: COc1cc(OC)c2c(=O)cc(-c3ccc(OCCN)cc3)oc2c1
- inhibition at 5 µM [1]: 6%
- inhibition at 20 µM [2]: 70%
- inhibition at 10 µM [3]: 35%
